ChEMBL document CHEMBL3232914, “Ultrasound promoted one pot synthesis of novel fluorescent triazolyl spirocyclic oxindoles using DBU based task specific ionic liquids and their antimicrobial activity” (2014)
Values after ≈ are worked out from the molar mass of the structure shown. Active and inactive are the calls of the source. No cut-off for these calls is given here.

Tests used:
Pseudomonas aeruginosa [1] = conditions: MTCC 741, 4 mg/mL
Candida albicans [2] = experiment: Antifungal activity against Candida albicans MTCC 227 assessed as growth inhibition by macrodilution tube method; format: functional
Summary of the method: (§1)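 The MIC against the yeasts was determined with amphotericin-B as the reference standard drug.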

Saccharomyces cerevisiae [3] = experiment: Antifungal activity against Saccharomyces cerevisiae MTCC 170 assessed as growth inhibition by macrodilution tube method; format: functional
Summary of the method: as §1

Staphylococcus aureus [4] = experiment: Antibacterial activity against Staphylococcus aureus MTCC 96 assessed as growth inhibition at 4 mg/mL after 24 hrs by agar well diffusion method; format: functional; conditions: MTCC 96, 24 h, read-out: DIZ
Summary of the method: (§2)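 Agar wells 8 mm in diameter. The read-out is the diameter of the growth inhibition zone in mm, including the well, given as the mean of three replicates.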

Staphylococcus aureus [5] = experiment: Bactericidal activity against Staphylococcus aureus MTCC 96 after 24 hrs; format: functional; conditions: MTCC 96, 24 h
Bacillus subtilis [6] = experiment: Antibacterial activity against Bacillus subtilis MTCC 121 assessed as growth inhibition after 24 hrs by macrodilution tube method; format: functional; conditions: MTCC 121, 24 h
Escherichia coli = experiment: Antibacterial activity against Escherichia coli MTCC 1652 assessed as growth inhibition at 4 mg/mL after 24 hrs by agar well diffusion method; format: functional, organism-based
Summary of the method: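 Agar well diffusion with 8 mm wells. The inhibition zone diameter is reported in mm, with the well diameter included. Values are means of three replicates.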

Candida albicans [7] = experiment: Antifungal activity against Candida albicans MTCC 227 assessed as growth inhibition at 4 mg/mL after 24 hrs by agar well diffusion method; format: functional; conditions: MTCC 227, 24 h, read-out: DIZ
Summary of the method: as §2

Staphylococcus aureus [8] = experiment: Antibacterial activity against Staphylococcus aureus MTCC 96 assessed as growth inhibition after 24 hrs by macrodilution tube method; format: functional; conditions: MTCC 96, 24 h
Saccharomyces cerevisiae [9] = experiment: Antifungal activity against Saccharomyces cerevisiae MTCC 170 assessed as growth inhibition at 4 mg/mL after 24 hrs by agar well diffusion method; format: functional; conditions: MTCC 170, 24 h, read-out: DIZ
Summary of the method: as §2

Bacillus subtilis [10] = experiment: Bactericidal activity against Bacillus subtilis MTCC 121 after 24 hrs; format: functional; conditions: MTCC 121, 24 h
Bacillus subtilis [11] = experiment: Antibacterial activity against Bacillus subtilis MTCC 121 assessed as growth inhibition at 4 mg/mL after 24 hrs by agar well diffusion method; format: functional; conditions: MTCC 121, 24 h, read-out: DIZ
Summary of the method: as §2

Pseudomonas aeruginosa [12] = experiment: microbe, parasite or virus in culture; conditions: MTCC 741, 24 h, read-out: DIZ

| Compound | DIZ (Pseudomonas aeruginosa [1]) | MIC (Candida albicans [2]) [µg/mL] | MIC (Saccharomyces cerevisiae [3]) [µg/mL] | zone of inhibition at 4000 µg/mL (Staphylococcus aureus [4]) [mm] | MBC (Staphylococcus aureus [5]) [µg/mL] | MIC (Bacillus subtilis [6]) [µg/mL] | diameter of the inhibition zone (DIZ) (Escherichia coli) | zone of inhibition at 4000 µg/mL (Candida albicans [7]) [mm] | MIC (Staphylococcus aureus [8]) [µg/mL] | zone of inhibition at 4000 µg/mL (Saccharomyces cerevisiae [9]) [mm] | MBC (Bacillus subtilis [10]) [µg/mL] | zone of inhibition at 4000 µg/mL (Bacillus subtilis [11]) [mm] | zone of inhibition at 4000 µg/mL (Pseudomonas aeruginosa [12]) [mm] |
| --- | --- | --- | --- | --- | --- | --- | --- | --- | --- | --- | --- | --- | --- |
| COc1ccc(-n2cc(CN3C(=O)C4(C(C#N)=C(N)Oc5c4c(=O)n(C)c(=O)n5C)c4ccccc43)nn2)cc1 (stereo not given) | inactive | 128 (≈ 238 µM) | 64 (≈ 119 µM) | 15.3 | 512 (≈ 951 µM) | 128 (≈ 238 µM) | inactive | 14.6 | 256 (≈ 475 µM) | 17.6 | 256 (≈ 475 µM) | 17.6 |  |
| CC1(C)CC(=O)C2=C(C1)OC(N)=C(C#N)C21C(=O)N(Cc2cn(-c3ccc([N+](=O)[O-])cc3)nn2)c2ccccc21 (stereo not given) | inactive | 256 (≈ 476 µM) | 256 (≈ 476 µM) | 16.6 | 128 (≈ 238 µM) | 128 (≈ 238 µM) | inactive | 14.3 | 128 (≈ 238 µM) | 15.3 | 256 (≈ 476 µM) | 17.3 |  |
| Cn1c2c(c(=O)n(C)c1=O)C1(C(=O)N(Cc3cn(-c4ccc([N+](=O)[O-])cc4)nn3)c3ccccc31)C(C#N)=C(N)O2 (stereo not given) | inactive | 512 (≈ 925 µM) | 512 (≈ 925 µM) | 15.3 | 512 (≈ 925 µM) | 64 (≈ 116 µM) | inactive | 12.6 | 128 (≈ 231 µM) | 13.6 | 128 (≈ 231 µM) | 18.6 |  |
| CC1(C)CC(=O)C2=C(C1)OC(N)=C(C#N)C21C(=O)N(Cc2cn(-c3ccc(F)c(Cl)c3)nn2)c2ccccc21 (stereo not given) | inactive | 256 (≈ 470 µM) | 256 (≈ 470 µM) | 19.6 | 128 (≈ 235 µM) | 32 (≈ 58.7 µM) | inactive | 13.6 | 64 (≈ 117 µM) | 14.3 | 128 (≈ 235 µM) | 21.3 |  |
| COc1ccc(-n2cc(CN3C(=O)C4(C(C#N)=C(N)OC5=C4C(=O)CCC5)c4ccccc43)nn2)cc1 (stereo not given) | inactive | 128 (≈ 259 µM) | 64 (≈ 129 µM) | 14 | 512 (≈ 1040 µM) | 32 (≈ 64.7 µM) | inactive | 16 | 64 (≈ 129 µM) | 16.3 | 128 (≈ 259 µM) | 15.6 |  |
| Cc1ccc(-n2cc(CN3C(=O)C4(C(C#N)=C(N)Oc5c4c(=O)n(C)c(=O)n5C)c4ccccc43)nn2)cc1 (stereo not given) | inactive | 512 (≈ 980 µM) | 256 (≈ 490 µM) | 14.3 | 256 (≈ 490 µM) | 128 (≈ 245 µM) | inactive | 12.3 | 128 (≈ 245 µM) | 14.3 | 128 (≈ 245 µM) | 16.3 |  |
| O=C(O)c1cn(C2CC2)c2cc(N3CCNCC3)c(F)cc2c1=O [CIPROFLOXACIN] |  |  |  | 26.6 | 6.25 (≈ 18.9 µM) | 6.25 (≈ 18.9 µM) |  |  |  |  | 6.25 (≈ 18.9 µM) | 24 | 22 |
| N#CC1=C(N)OC2=C(C(=O)CCC2)C12C(=O)N(Cc1cn(-c3ccc([N+](=O)[O-])cc3)nn1)c1ccccc12 (stereo not given) | inactive | 512 (≈ 1000 µM) | 256 (≈ 502 µM) | 17.6 | 256 (≈ 502 µM) | 128 (≈ 251 µM) | inactive | 12.3 | 128 (≈ 251 µM) | 13.6 | 256 (≈ 502 µM) | 18.6 |  |
| N#CC1=C(N)OC2=C(C(=O)CCC2)C12C(=O)N(Cc1cn(-c3ccc(Br)cc3)nn1)c1ccccc12 (stereo not given) | inactive | 512 (≈ 942 µM) | 256 (≈ 471 µM) | 18.6 | 64 (≈ 118 µM) | 32 (≈ 58.9 µM) | inactive | 12.6 | 64 (≈ 118 µM) | 14.3 | 128 (≈ 236 µM) | 20.3 |  |
| CC1(C)CC(=O)C2=C(C1)OC(N)=C(C#N)C21C(=O)N(Cc2cn(-c3ccccc3)nn2)c2ccccc21 (stereo not given) | inactive | 256 (≈ 520 µM) | 256 (≈ 520 µM) | 14.6 | 128 (≈ 260 µM) | 128 (≈ 260 µM) | inactive | 13.3 | 128 (≈ 260 µM) | 14.3 | 256 (≈ 520 µM) | 16.3 |  |
| COc1ccc(-n2cc(CN3C(=O)C4(C(C#N)=C(N)OC5=C4C(=O)CC(C)(C)C5)c4ccccc43)nn2)cc1 (stereo not given) | inactive | 128 (≈ 245 µM) | 64 (≈ 122 µM) | 15.6 | 256 (≈ 490 µM) | 128 (≈ 245 µM) | inactive | 16.6 | 128 (≈ 245 µM) | 15.6 | 256 (≈ 490 µM) | 17.3 |  |
| Cn1c2c(c(=O)n(C)c1=O)C1(C(=O)N(Cc3cn(-c4ccc(Br)cc4)nn3)c3ccccc31)C(C#N)=C(N)O2 (stereo not given) | inactive | 256 (≈ 436 µM) | 128 (≈ 218 µM) | 20.6 | 64 (≈ 109 µM) | 16 (≈ 27.2 µM) | inactive | 13.3 | 32 (≈ 54.5 µM) | 15.3 | 64 (≈ 109 µM) | 22.3 |  |
| CC1(C)CC(=O)C2=C(C1)OC(N)=C(C#N)C21C(=O)N(Cc2cn(-c3ccc(Br)cc3)nn2)c2ccccc21 (stereo not given) | inactive | 512 (≈ 896 µM) | 128 (≈ 224 µM) | 19.3 | 128 (≈ 224 µM) | 16 (≈ 28 µM) | inactive | 13.3 | 32 (≈ 56 µM) | 14.6 | 64 (≈ 112 µM) | 22.2 |  |
| CC1(C)CC(=O)C2=C(C1)OC(N)=C(C#N)C21C(=O)N(Cc2cn(-c3cccc(Cl)c3)nn2)c2ccccc21 (stereo not given) | inactive | 512 (≈ 972 µM) | 256 (≈ 486 µM) | 19.3 | 128 (≈ 243 µM) | 32 (≈ 60.7 µM) | inactive | 12.3 | 64 (≈ 121 µM) | 13.6 | 128 (≈ 243 µM) | 20.6 |  |
| Cc1ccc(-n2cc(CN3C(=O)C4(C(C#N)=C(N)OC5=C4C(=O)CC(C)(C)C5)c4ccccc43)nn2)cc1 (stereo not given) | inactive | 512 (≈ 1010 µM) | 256 (≈ 505 µM) | 14.3 | 256 (≈ 505 µM) | 32 (≈ 63.2 µM) | inactive | 12.6 | 128 (≈ 253 µM) | 14 | 256 (≈ 505 µM) | 15.6 |  |
| Cc1ccc(-n2cc(CN3C(=O)C4(C(C#N)=C(N)OC5=C4C(=O)CCC5)c4ccccc43)nn2)cc1 (stereo not given) | inactive | 128 (≈ 267 µM) | 128 (≈ 267 µM) | 13.6 | 512 (≈ 1070 µM) | 128 (≈ 267 µM) | inactive | 14.3 | 256 (≈ 535 µM) | 15.6 | 128 (≈ 267 µM) | 16.3 |  |
| C[C@@H]1[C@H](O)[C@@H](C)/C=C/C=C/C=C/C=C/C=C/C=C/C=C/[C@H](O[C@@H]2O[C@H](C)[C@@H](O)[C@H](N)[C@@H]2O)C[C@@H]2O[C@](O)(C[C@@H](O)C[C@@H](O)[C@H](O)CC[C@@H](O)C[C@@H](O)CC(=O)O[C@H]1C)C[C@H](O)[C@H]2C(=O)O [AMPHOTERICIN B] |  | 100 (≈ 108 µM) | 100 (≈ 108 µM) |  |  |  |  | 17.6 |  | 18.3 |  |  |  |
